Source: ChEMBL document CHEMBL1155077, “Kinesin spindle protein (KSP) inhibitors. 9. Discovery of (2S)-4-(2,5-difluorophenyl)-n-[(3R,4S)-3-fluoro-1-methylpiperidin-4-yl]-2-(hydroxymethyl)-N-methyl-2-phenyl-2,5-dihydro-1H-pyrrole-1-carboxamide (MK-0731) for the treatment of taxane-refractory cancer” (J Med Chem, 2008)
Activity calls are given as the source filed them.

What was measured:
[1] = Aqueous solubility at pH 4.3; format: physicochemical; conditions: aqueous solution
[2] = Ratio of IC50 for induction of mitotic arrest in human […] to IC50 for induction of mitotic arrest in […] human KB-V-1 cells; format: functional
Outline: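 Phospho-nucleolin mitotic-arrest assay in parental KB-3-1 and MDR1-overexpressing KB-V-1 cells (>500-fold higher MDR1 mRNA). Cells were treated in triplicate for 16 h across 10 000 to 0.1 nM (11-point, half-log series; 0.1% DMSO final). Total nucleolin was bead-captured from lysates and phospho-nucleolin detected by TG3 antibody plus a ruthenium-labelled secondary. Ratio = IC50 (KB-V-1) / IC50 (KB-3-1).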

[3] = Inhibition of tubulin polymerization at 20 uM
Outline: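 Tubulin at 2.5 mg/mL with 0.5 mM GTP in 80 mM K-PIPES pH 6.8, 1 mM MgCl2, 1 mM EGTA; compound at 20 µM final from DMSO; 37 °C. Light scattering read at 320 and 340 nm every 30 s for 75 min, with paclitaxel and colchicine (20 µM) controls.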

[4] = molecular target: Kinesin-like protein KIF14 (Homo sapiens, UniProt Q15058); experiment: Inhibition of cloned human Kif14
[5] = Clearance in rhesus monkey at 0.4 mg/kg, iv; format: ADME, organism-based, Macaca mulatta; design: dose 0.4 mg/kg, route intravenous; conditions: in vivo
[6] = molecular target: Voltage-gated inwardly rectifying potassium channel KCNH2 (Homo sapiens, UniProt Q12809)
[7] = Clearance in rat at 1 mg/kg, iv; format: ADME, organism-based; design: dose 1 mg/kg, route intravenous; conditions: in vivo
[8] = tested on: A2780; experiment: Induction of mitotic arrest in human A2780 cells […] clr:NU/NU-nuBR mouse assessed as minimum plasma concentration required to induce maximum mitotic arrest after 22 hrs; format: functional
[9] = tested on: PTX10; experiment: Inhibition of tumor growth in paclitaxel-resistant human PTX10 cells carries tubulin mutation xenografted clr:NU/NU-nuBR mouse assessed as change in tumor volume at 100 mg/kg, sc administered q4d x 3 dosing schedule relative to control
[10] = tested on: Rattus norvegicus; experiment: Acute toxicity in rat at 15 mg/kg, iv; format: organism-based; design: dose 15 mg/kg, route intravenous; conditions: in vivo
[11] = Toxicity in human A2780 cells xenografted clr:NU/NU-nuBR mouse assessed as maximum tolerated dose; format: organism-based; conditions: in vivo
Outline: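 Maximum tolerated dose was set in protocols in naive mice that varied dose, vehicle and frequency, with survival as the end point and peripheral blood counts tracked. The schedule was sc injection every 4 days × 3 in saline acidified to pH 4.0, 100 µL per dose.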

[12] = Induction of apoptosis in human […] cells assessed as caspase 3 activation after 48 hrs by fluorescent assay; format: functional, cell-based
Outline: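 A2780 cells seeded 20 000/well, grown overnight, then treated in triplicate 48 h with vehicle or compound, 300 to 0.415 nM (7-point, 3-fold series), 0.1% DMSO final.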

[13] = Effect on […] formation in human […] cells assessed as mitotic spindles at 50 nM after 16 hrs by fluorescence microscopy; format: functional
Outline: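 A2780 cells grown in slide chambers, exposed 16 h to 5 or 50 nM compound or 0.1% DMSO. Fixed/permeabilized in PIPES buffer pH 6.8 with Triton X-100 and 4% formaldehyde, blocked with 2% BSA, stained with anti-α-tubulin (DM1, 12 h 4 °C), FITC secondary and Hoechst 33342; spindles viewed by fluorescence microscopy.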

[14] = species on record: Mus musculus; experiment: Toxicity in naive mouse assessed as neutopenia after 6 days; format: organism-based; conditions: in vivo, 144 h
Outline: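 Naive mice dosed under protocols varying dose, vehicle and frequency, with survival as the end point; peripheral blood counts, including neutrophils, followed after dosing.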

[15] = Dissociation constant, pKa by Sirius GLpKa titrator; format: physicochemical
Outline: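 Potentiometric pKa measured on a Sirius GLpKa titrator; mean of n = 3 determinations unless marked as a single determination.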

[16] = molecular target: T1, Kinesin-like protein KIF23 (Homo sapiens, UniProt Q02241); experiment: Inhibition of cloned human MKLP1
T1 sequence (Q02241 whole entry): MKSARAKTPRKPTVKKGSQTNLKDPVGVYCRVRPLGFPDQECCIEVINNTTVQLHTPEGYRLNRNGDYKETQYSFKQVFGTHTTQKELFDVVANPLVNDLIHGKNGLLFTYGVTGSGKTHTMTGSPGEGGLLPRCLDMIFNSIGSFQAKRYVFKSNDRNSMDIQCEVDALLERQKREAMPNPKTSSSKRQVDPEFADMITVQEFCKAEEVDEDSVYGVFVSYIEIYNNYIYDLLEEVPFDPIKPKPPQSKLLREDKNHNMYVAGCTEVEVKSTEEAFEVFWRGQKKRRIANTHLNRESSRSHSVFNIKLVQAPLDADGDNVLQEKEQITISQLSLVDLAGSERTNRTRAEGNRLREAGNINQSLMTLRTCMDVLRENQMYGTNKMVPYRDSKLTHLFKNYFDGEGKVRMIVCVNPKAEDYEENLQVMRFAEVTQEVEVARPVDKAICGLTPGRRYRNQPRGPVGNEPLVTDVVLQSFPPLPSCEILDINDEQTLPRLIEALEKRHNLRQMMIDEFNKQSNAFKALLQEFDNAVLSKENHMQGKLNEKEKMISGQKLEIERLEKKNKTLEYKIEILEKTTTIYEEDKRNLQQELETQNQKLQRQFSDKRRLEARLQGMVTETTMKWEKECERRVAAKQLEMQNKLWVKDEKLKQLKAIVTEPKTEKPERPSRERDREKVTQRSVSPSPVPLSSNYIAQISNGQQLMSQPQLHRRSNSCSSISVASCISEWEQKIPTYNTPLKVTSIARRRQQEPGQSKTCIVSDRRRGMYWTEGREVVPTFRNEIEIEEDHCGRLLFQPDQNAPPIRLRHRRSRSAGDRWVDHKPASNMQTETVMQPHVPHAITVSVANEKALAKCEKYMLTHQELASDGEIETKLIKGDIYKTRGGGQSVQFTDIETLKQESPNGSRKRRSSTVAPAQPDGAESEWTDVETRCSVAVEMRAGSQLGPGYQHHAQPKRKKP

[17] = tested on: A2780; experiment: Induction of mitotic arrest in human A2780 cells expressing MDR1 after 16 hrs; format: functional, cell-based; conditions: A2780, 16 h
[18] = Inhibition of human KSP in presence of 30% mouse serum
Outline: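 KSP ATPase assay as the primary one (0.25 nM KSP motor domain, microtubules, 1 mM ATP, pH 6.8, 3 h at RT, quinaldine red phosphate read-out), run with 30% mouse serum dialysed against reaction buffer (12-14 kDa cutoff). Mean of at least 3 experiments unless noted.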

[19] = molecular target: Centromere-associated protein E (Homo sapiens, UniProt Q02224); experiment: Inhibition of cloned human CENP-E

Sequence of Voltage-gated inwardly rectifying potassium channel KCNH2 (Q12809 whole entry): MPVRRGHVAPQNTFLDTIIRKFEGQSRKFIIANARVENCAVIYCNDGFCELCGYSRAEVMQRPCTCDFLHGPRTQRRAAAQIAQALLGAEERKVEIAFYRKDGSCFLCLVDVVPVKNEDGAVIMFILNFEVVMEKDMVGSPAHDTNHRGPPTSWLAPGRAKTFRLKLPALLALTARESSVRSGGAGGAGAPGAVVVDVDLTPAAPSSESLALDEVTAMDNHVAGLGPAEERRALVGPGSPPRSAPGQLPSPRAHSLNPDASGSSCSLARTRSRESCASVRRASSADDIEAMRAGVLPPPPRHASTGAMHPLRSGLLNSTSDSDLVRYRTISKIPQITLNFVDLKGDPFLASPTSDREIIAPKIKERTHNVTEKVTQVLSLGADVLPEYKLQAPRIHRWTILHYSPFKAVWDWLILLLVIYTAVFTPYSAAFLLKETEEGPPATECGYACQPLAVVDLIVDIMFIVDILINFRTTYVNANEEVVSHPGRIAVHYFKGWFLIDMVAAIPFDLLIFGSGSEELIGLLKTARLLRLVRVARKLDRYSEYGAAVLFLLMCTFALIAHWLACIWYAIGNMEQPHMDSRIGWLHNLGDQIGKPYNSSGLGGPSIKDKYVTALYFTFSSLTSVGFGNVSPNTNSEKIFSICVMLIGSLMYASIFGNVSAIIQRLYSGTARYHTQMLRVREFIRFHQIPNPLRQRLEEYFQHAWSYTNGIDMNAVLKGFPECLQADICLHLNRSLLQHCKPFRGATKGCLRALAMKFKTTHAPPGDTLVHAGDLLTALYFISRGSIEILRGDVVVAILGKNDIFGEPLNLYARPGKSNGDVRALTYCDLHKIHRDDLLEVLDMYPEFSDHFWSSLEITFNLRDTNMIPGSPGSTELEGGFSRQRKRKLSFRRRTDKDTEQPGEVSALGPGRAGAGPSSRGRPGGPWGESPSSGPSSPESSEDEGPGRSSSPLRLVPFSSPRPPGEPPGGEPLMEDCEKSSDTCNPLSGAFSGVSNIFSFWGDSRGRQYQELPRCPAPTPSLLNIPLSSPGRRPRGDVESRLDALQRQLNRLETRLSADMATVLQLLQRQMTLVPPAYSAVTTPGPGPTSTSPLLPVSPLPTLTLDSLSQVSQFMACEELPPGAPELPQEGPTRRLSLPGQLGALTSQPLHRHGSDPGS
Sequence of Kinesin-like protein KIF14 (Q15058 whole entry): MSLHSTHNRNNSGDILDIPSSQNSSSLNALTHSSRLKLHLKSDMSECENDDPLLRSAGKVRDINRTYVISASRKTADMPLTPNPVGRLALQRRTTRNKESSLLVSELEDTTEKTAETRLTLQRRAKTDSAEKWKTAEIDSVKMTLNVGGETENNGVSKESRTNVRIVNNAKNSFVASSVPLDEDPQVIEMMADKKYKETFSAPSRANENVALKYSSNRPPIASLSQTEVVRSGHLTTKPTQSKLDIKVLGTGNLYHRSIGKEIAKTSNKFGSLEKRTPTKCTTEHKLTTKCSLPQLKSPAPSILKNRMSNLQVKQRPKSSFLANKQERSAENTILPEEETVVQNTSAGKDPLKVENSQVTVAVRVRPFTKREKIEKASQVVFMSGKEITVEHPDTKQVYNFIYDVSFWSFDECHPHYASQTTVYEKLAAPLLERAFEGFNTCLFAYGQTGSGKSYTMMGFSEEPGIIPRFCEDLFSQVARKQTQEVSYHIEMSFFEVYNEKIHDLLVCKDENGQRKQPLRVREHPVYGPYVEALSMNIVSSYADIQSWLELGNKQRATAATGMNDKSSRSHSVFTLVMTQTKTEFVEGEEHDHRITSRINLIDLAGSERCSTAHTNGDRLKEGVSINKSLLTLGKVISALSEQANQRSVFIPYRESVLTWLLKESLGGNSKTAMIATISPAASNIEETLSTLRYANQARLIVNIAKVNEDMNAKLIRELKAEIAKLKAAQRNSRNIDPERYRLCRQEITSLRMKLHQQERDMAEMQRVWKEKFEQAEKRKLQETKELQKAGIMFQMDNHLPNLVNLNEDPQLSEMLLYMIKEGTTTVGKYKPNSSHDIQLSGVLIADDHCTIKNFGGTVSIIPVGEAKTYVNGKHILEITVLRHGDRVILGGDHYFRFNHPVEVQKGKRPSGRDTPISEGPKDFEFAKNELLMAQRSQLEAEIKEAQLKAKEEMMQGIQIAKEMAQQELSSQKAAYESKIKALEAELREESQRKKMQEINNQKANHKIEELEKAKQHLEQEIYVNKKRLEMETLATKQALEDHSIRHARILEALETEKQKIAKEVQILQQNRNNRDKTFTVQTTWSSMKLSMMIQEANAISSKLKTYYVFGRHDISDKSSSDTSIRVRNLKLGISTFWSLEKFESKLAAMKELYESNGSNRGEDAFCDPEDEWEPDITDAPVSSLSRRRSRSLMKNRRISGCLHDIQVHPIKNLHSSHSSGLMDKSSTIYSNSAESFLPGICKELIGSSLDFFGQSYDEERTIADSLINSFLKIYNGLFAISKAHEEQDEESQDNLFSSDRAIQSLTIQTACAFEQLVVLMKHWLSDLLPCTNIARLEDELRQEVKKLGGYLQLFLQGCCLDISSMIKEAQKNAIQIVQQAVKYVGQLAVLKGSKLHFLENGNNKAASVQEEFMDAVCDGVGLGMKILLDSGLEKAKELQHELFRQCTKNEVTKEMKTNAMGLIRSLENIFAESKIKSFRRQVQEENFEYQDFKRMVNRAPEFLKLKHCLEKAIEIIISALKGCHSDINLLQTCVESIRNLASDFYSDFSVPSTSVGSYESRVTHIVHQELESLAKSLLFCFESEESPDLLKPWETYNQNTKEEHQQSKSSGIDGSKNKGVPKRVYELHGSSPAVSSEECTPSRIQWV

SMILES: CN1CC[C@H](N(C)C(=O)N2CC(c3cc(F)ccc3F)=C[C@@]2(CO)c2ccccc2)[C@H](F)C1
- solubility [1]: > 50 mg/mL
- Ratio [2]: 4.5
- Activity [3]: inactive
- IC50 [4]: > 50 µM
- clearance [5]: 23.1 mL/min/kg
- IC50 [6]: 20.5 µM
- clearance [7]: 66.7 mL/min/kg
- EC90 [8]: 0.094 µM
- Activity [9]: Active
- Activity [10]: Non-toxic
- MTD [11]: 100 mg/kg
- EC50 [12]: 0.0027 µM
- Activity [13]: 90%
- Activity [14]: Toxic
- pKa [15]: 7.6
- IC50 [16]: > 50 µM
- EC50 [17]: 0.0053 µM
- IC50 [18]: 0.0291 µM
- IC50 [19]: > 50 µM
